Results on 3 molecules are retold here after ChEMBL document CHEMBL1134691, “3-Phenyl-5-acyloxymethyl-2H,5H-furan-2-ones: synthesis and biological activity of a novel group of potential antifungal drugs” (2001).

Test [1] has as its system Lichtheimia corymbifera. As to the kind of experiment: In vitro inhibition of Absidia corymbifera 272 growth for 24 hours. The note with it: Lichtheimia corymbifera, 24 h; read-out: MIC. The test is classed as functional. The method, boiled down: (§1)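 Filamentous isolates tested by microdilution per NCCLS M27-A in RPMI 1640 plus L-glutamine, buffered with 0.165 M MOPS to pH 7.0. Final inoculum 5 × 10^3 cfu/mL. Compounds in DMSO (final ≤2%), 2-fold series over 1000–0.24 µmol/L. Plates held at 35 °C and read visually after 24 and 48 h. MIC taken as 80% inhibition of control growth; determined twice in duplicate.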

Test [2] relates to Lichtheimia corymbifera. Description: In vitro inhibition of Absidia corymbifera 272 growth for 48 hours. The test is classed as functional. Conditions: Lichtheimia corymbifera, 48 h; read-out: MIC. The method, boiled down: as §1
Test [3] relates to Pichia kudriavzevii. Description: Inhibition of Candida krusei ATCC 6258 growth for 24 hours in vitro. The format is functional. Conditions: Pichia kudriavzevii, ATCC 6258, 24 h; read-out: MIC. The method, boiled down:
(§2)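 NCCLS M27-A broth microdilution in RPMI 1640 with L-glutamine and 0.165 M MOPS, pH 7.0. Isolates kept on Sabouraud dextrose agar. Inoculum 5 × 10^3 cfu/mL final. Compounds were diluted in DMSO (≤2% final) and tested in 2-fold dilutions of 1000–0.24 µmol/L. Incubation at 35 °C, OD540 read at 24 and 48 h. MIC = 80% growth inhibition versus control; assays run twice in duplicate.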

Test [4] deals with Pichia kudriavzevii. As to the kind of experiment: Inhibition of Candida krusei ATCC 6258 growth for 48 hours in vitro. The test is classed as functional. The note with it: Pichia kudriavzevii, ATCC 6258, 48 h; read-out: MIC. The method, boiled down: as §2
For test [5], the system named is Pichia kudriavzevii. As to the kind of experiment: Inhibition of Candida krusei E28 growth for 24 hours in vitro. The format is functional. Conditions: Pichia kudriavzevii, 24 h; read-out: MIC. The method, boiled down:
as §2

The test system of test [6] is Pichia kudriavzevii. Description: Inhibition of Candida krusei E28 growth for 48 hours in vitro. The format is functional. Conditions: Pichia kudriavzevii, 48 h; read-out: MIC. The method, boiled down:
as §2

Test [7] relates to Aspergillus fumigatus. Description: Inhibition of Aspergillus fumigatus 231 growth for 48 hours in vitro. The test is classed as functional. Conditions: Aspergillus fumigatus, 48 h; read-out: MIC. The method, boiled down: as §1
Test [8] has as its system Clavispora lusitaniae. Description: Inhibition of Candida lusitaniae 2446/I growth for 24 hours in vitro. The format is functional. Conditions: Clavispora lusitaniae, 24 h; read-out: MIC. The method, boiled down:
as §2

Test [9] deals with Clavispora lusitaniae. As to the kind of experiment: Inhibition of Candida lusitaniae 2446/I growth for 48 hours in vitro. The test is classed as functional. The note with it: Clavispora lusitaniae, 48 h; read-out: MIC. The method, boiled down: as §2
Test [10] deals with Candida parapsilosis. As to the kind of experiment: Inhibition of Candida parapsilosis ATCC 22019 growth for 24 hours in vitro. The format is functional. Conditions: Lodderomyces parapsilosis, ATCC 22019, 24 h; read-out: MIC. The method, boiled down: as §2
Test [11] has as its system Candida parapsilosis. As to the kind of experiment: Inhibition of Candida parapsilosis ATCC 22019 growth for 48 hours in vitro. The format is functional. The note with it: Lodderomyces parapsilosis, ATCC 22019, 48 h; read-out: MIC. The method, boiled down: as §2
Test [12] deals with Candida albicans. As to the kind of experiment: Inhibition of Candida albicans ATCC 44859 growth for 24 hours in vitro. The note with it: Candida albicans, ATCC 44859, 24 h; read-out: MIC. The test is classed as functional. The method, boiled down: as §2
Test [13] deals with Candida albicans. As to the kind of experiment: Inhibition of Candida albicans ATCC 44859 growth for 48 hours in vitro. The test is classed as functional. Conditions: Candida albicans, ATCC 44859, 48 h; read-out: MIC. The method, boiled down: as §2
Test [14] has as its system Candida albicans. As to the kind of experiment: Inhibition of Candida albicans ATCC 90028 for 24 hours in vitro. The test is classed as functional. The note with it: Candida albicans, ATCC 90028, 24 h; read-out: MIC. The method, boiled down:
as §2

Test [15] concerns Candida albicans. As to the kind of experiment: Inhibition of Candida albicans ATCC 90028 for 48 hours in vitro. The format is functional. Conditions: Candida albicans, ATCC 90028, 48 h; read-out: MIC. The method, boiled down:
as §2

Test [16] has as its system Nakaseomyces glabratus. Description: Inhibition of Candida glabrata 20/I growth for 24 hours in vitro. The format is functional. Conditions: Nakaseomyces glabratus, 24 h; read-out: MIC. The method, boiled down:
as §2

Test [17] relates to Nakaseomyces glabratus. As to the kind of experiment: Inhibition of Candida glabrata 20/I growth for 48 hours in vitro. The test is classed as functional. The note with it: Nakaseomyces glabratus, 48 h; read-out: MIC. The method, boiled down:
as §2

Test [18] relates to Candida tropicalis. Description: Inhibition of Candida tropicalis 156 growth for 24 hours in vitro. The format is functional. The note with it: Candida tropicalis, 24 h; read-out: MIC. The method, boiled down: as §2
Test [19] relates to Trichosporon beigelii. As to the kind of experiment: Inhibition of Trichosporon beigelli 1188 for 24 hours in vitro. The test is classed as functional. Conditions: Trichosporon beigelii, 24 h; read-out: MIC. The method, boiled down: (§3)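 Microdilution following NCCLS M27-A. Medium: RPMI 1640 with L-glutamine, 0.165 M MOPS, pH 7.0. Final inoculum 5 × 10^3 cfu/mL. Compounds dissolved in DMSO, final ≤2%, serially halved from 1000 to 0.24 µmol/L. Incubated at 35 °C and read at 24 and 48 h. MIC defined as 80% inhibition of control growth; run twice in duplicate.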

The test system of test [20] is Trichosporon beigelii. As to the kind of experiment: Inhibition of Trichosporon beigelli 1188 for 48 hours in vitro. The format is functional. The note with it: Trichosporon beigelii, 48 h; read-out: MIC. The method, boiled down: as §3
A short description of test [21]: Inhibition of Trichophyton mentagrophytes 445 growth for 72 hours in vitro. The format is functional, Arthroderma benhamiae. Conditions: Trichophyton benhamiae, 72 h; read-out: MIC. The method, boiled down:
(§4)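 Dermatophyte grown in MOPS-buffered (0.165 M, pH 7.0) RPMI 1640 containing L-glutamine, in an M27-A microdilution format. Inoculum 5 × 10^3 cfu/mL final. Compounds from DMSO stocks (≤2% final), 2-fold dilutions 1000–0.24 µmol/L. Incubated at 35 °C, growth judged visually at 72 and 120 h. MIC endpoint is 80% inhibition relative to control; measured twice in duplicate.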

Test [22] in a line: Inhibition of Trichophyton mentagrophytes 445 growth for 120 hours in vitro. The test is classed as functional, Arthroderma benhamiae. The note with it: Trichophyton benhamiae, 120 h; read-out: MIC. The method, boiled down:
as §4

The test system of test [23] is Aspergillus fumigatus. As to the kind of experiment: Inhibition of Aspergillus fumigatus 231 growth for 24 hours in vitro. Conditions: Aspergillus fumigatus, 24 h; read-out: MIC. The test is classed as functional. The method, boiled down: as §1
Test [24] deals with Candida tropicalis. As to the kind of experiment: Inhibition of Candida tropicalis 156 growth for 48 hours in vitro. The format is functional. Conditions: Candida tropicalis, 48 h; read-out: MIC. The method, boiled down:
as §2

SMILES strings stand for the structures. Converted amounts (≈) assume the structure as drawn.

Take `CC(C)(C)C(=O)OCC1C=C(c2cccc(Cl)c2)C(=O)O1` (configuration not stated): the MIC in the test on Lichtheimia corymbifera [1] turned out to be 7.81 µM (≈ 2.41 µg/mL); in the test on Lichtheimia corymbifera [2], 15.6 µM (≈ 4.83 µg/mL); with Pichia kudriavzevii [3] it was 7.81 µM (≈ 2.41 µg/mL); in the test with Pichia kudriavzevii [4], 7.81 µM (≈ 2.41 µg/mL); in the test with Pichia kudriavzevii [5], 7.81 µM (≈ 2.41 µg/mL); with Pichia kudriavzevii [6] it was 15.6 µM (≈ 4.83 µg/mL). Further, the MIC with Aspergillus fumigatus [7] was 3.91 µM (≈ 1.21 µg/mL); in the test with Clavispora lusitaniae [8], 3.91 µM (≈ 1.21 µg/mL); in the test on Clavispora lusitaniae [9] it was 7.81 µM (≈ 2.41 µg/mL); in the test with Candida parapsilosis [10], 7.81 µM (≈ 2.41 µg/mL); in the test on Candida parapsilosis [11] it was 15.6 µM (≈ 4.83 µg/mL); with Candida albicans [12], under 0.98 µM. Further, the MIC in the test on Candida albicans [13] was 3.91 µM (≈ 1.21 µg/mL); in the test with Candida albicans [14], 3.91 µM (≈ 1.21 µg/mL); with Candida albicans [15], 7.81 µM (≈ 2.41 µg/mL); with Nakaseomyces glabratus [16] it was under 0.98 µM; with Nakaseomyces glabratus [17], under 0.98 µM; in the test on Candida tropicalis [18], 7.81 µM (≈ 2.41 µg/mL). Moreover, the MIC in the test on Trichosporon beigelii [19] was 3.91 µM (≈ 1.21 µg/mL); in the test with Trichosporon beigelii [20], 15.6 µM (≈ 4.83 µg/mL); in test [21], 1.95 µM (≈ 0.602 µg/mL); in test [22] it was 1.95 µM (≈ 0.602 µg/mL); in the test on Aspergillus fumigatus [23] it was under 0.98 µM; with Candida tropicalis [24], 15.6 µM (≈ 4.83 µg/mL).

With `CC(=O)OCC1C=C(c2ccc(Cl)c(Cl)c2)C(=O)O1` (configuration not stated), the MIC in the test on Lichtheimia corymbifera [1] was determined as 15.6 µM (≈ 4.71 µg/mL); in the test with Lichtheimia corymbifera [2], 15.6 µM (≈ 4.71 µg/mL); in the test on Pichia kudriavzevii [3], 3.91 µM (≈ 1.18 µg/mL); with Pichia kudriavzevii [4] it was 7.81 µM (≈ 2.35 µg/mL); in the test with Pichia kudriavzevii [5], 3.91 µM (≈ 1.18 µg/mL); in the test on Pichia kudriavzevii [6], 3.91 µM (≈ 1.18 µg/mL). In addition, the MIC in the test with Aspergillus fumigatus [7] was 7.81 µM (≈ 2.35 µg/mL); with Clavispora lusitaniae [8], 1.95 µM (≈ 0.587 µg/mL); in the test on Clavispora lusitaniae [9], 1.95 µM (≈ 0.587 µg/mL); in the test with Candida parapsilosis [10], 3.91 µM (≈ 1.18 µg/mL); in the test with Candida parapsilosis [11], 7.81 µM (≈ 2.35 µg/mL); in the test with Candida albicans [12] it was 0.49 µM (≈ 0.148 µg/mL). For the same molecule, the MIC in the test on Candida albicans [13] stood at 3.91 µM (≈ 1.18 µg/mL); with Candida albicans [14], 3.91 µM (≈ 1.18 µg/mL); in the test with Candida albicans [15], 3.91 µM (≈ 1.18 µg/mL); in the test with Nakaseomyces glabratus [16], 0.98 µM (≈ 0.295 µg/mL); with Nakaseomyces glabratus [17] it was 0.98 µM (≈ 0.295 µg/mL); in the test with Candida tropicalis [18], 3.91 µM (≈ 1.18 µg/mL). In addition, the MIC is 1.95 µM (≈ 0.587 µg/mL) with Trichosporon beigelii [19]; 7.81 µM (≈ 2.35 µg/mL) in the test on Trichosporon beigelii [20]; 0.98 µM (≈ 0.295 µg/mL) in test [21]; 0.98 µM (≈ 0.295 µg/mL) in test [22]; 0.98 µM (≈ 0.295 µg/mL) in the test on Aspergillus fumigatus [23]; 7.81 µM (≈ 2.35 µg/mL) in the test on Candida tropicalis [24].

On to `O=C1OC(COC(=O)c2ccc(Cl)cc2)C=C1c1ccc(Cl)c(Cl)c1` (configuration not stated), for which the MIC in the test on Lichtheimia corymbifera [1] was found to be 15.6 µM (≈ 6.22 µg/mL); in the test with Lichtheimia corymbifera [2], 31.2 µM (≈ 12.4 µg/mL); with Pichia kudriavzevii [3] it was 3.91 µM (≈ 1.55 µg/mL); in the test with Pichia kudriavzevii [4], 7.81 µM (≈ 3.11 µg/mL); in the test on Pichia kudriavzevii [5] it was 3.91 µM (≈ 1.55 µg/mL); in the test on Pichia kudriavzevii [6], 7.81 µM (≈ 3.11 µg/mL). In addition, the MIC in the test with Aspergillus fumigatus [7] was 3.91 µM (≈ 1.55 µg/mL); with Clavispora lusitaniae [8], 1.95 µM (≈ 0.775 µg/mL); in the test on Clavispora lusitaniae [9], 3.91 µM (≈ 1.55 µg/mL); in the test with Candida parapsilosis [10], 1.95 µM (≈ 0.775 µg/mL); in the test on Candida parapsilosis [11], 3.91 µM (≈ 1.55 µg/mL); in the test with Candida albicans [12] it was 0.12 µM (≈ 0.0477 µg/mL). The MIC is 1.95 µM (≈ 0.775 µg/mL) in the test with Candida albicans [13]; 1.95 µM (≈ 0.775 µg/mL) in the test with Candida albicans [14]; 3.91 µM (≈ 1.55 µg/mL) in the test on Candida albicans [15]; 0.98 µM (≈ 0.39 µg/mL) in the test on Nakaseomyces glabratus [16]; 0.98 µM (≈ 0.39 µg/mL) in the test on Nakaseomyces glabratus [17]; 1.95 µM (≈ 0.775 µg/mL) in the test on Candida tropicalis [18]. Also, the MIC in the test with Trichosporon beigelii [19] is 1.95 µM (≈ 0.775 µg/mL); in the test on Trichosporon beigelii [20] it was 7.81 µM (≈ 3.11 µg/mL); in test [21], 0.98 µM (≈ 0.39 µg/mL); in test [22] it was 0.98 µM (≈ 0.39 µg/mL); with Aspergillus fumigatus [23], 0.98 µM (≈ 0.39 µg/mL); in the test with Candida tropicalis [24], 3.91 µM (≈ 1.55 µg/mL).
